# Screening data as filed in PubChem.
# Only a selection was taken, and hits are over-represented in it overall.
# NALP1 inh: blocks the NALP1 inflammasome reconstituted in yeast; S. cerevisiae NALP1/ASC/caspase-1 growth, X-gal OD620, 72 h; inhibition, % at 10 µM; hit rate 0.61% among 280,000; in the data active means inhibition mostly above about 24%, no sharp cut-off; inactive means mostly below about 32%
# NLRP3 yeast inh: inhibitors of NALP3 inflammasome in yeast. hit rate 0.39% among 330,000. Yeast reconstituted NLRP3/ASC/caspase-1, beta-gal luminescence, 24 h. inhibition, % at 10 µM. AID 2825;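 active means inhibition of 50% or more; inactive means inhibition below 50%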
# T cruzi inh: blocks replication of Trypanosoma cruzi; T. cruzi beta-gal in NIH3T3, luminescence, 90 h; inhibition, % (no concentration beside the values); hit rate 1.4% among 300,000; AID 1885;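 active means mean inhibition across valid replicates above about 55%, limit read from the data; inconclusive means mean below that limit but half or more replicates reach it; inactive means mean below it, under half of replicates reach it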;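 further: signal also drops with host cell toxicity which is not excluded here; higher percent means less beta-gal luminescence so fewer parasites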
#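 System: mouse NIH/3T3 fibroblasts infected with β-gal-expressing T. cruzi Tulahuen C4 / Input: NIH/3T3 cells, 5,000 per well / Buffer or medium: Low-serum DMEM with 2% FBS / Probe or stimulus: 5000 reporter trypomastigotes per well / Schedule: ≥90 h infection period, 3 h prior cell attachment / Measured by: GalScreen luminescence, 60 min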
# Lmaj promast: inhibitors of Leishmania major promastigote growth | AID 1063 | hit rate 9% among 200,000 | inhibition, % at 10 µM | Leishmania major promastigotes, resazurin fluorescence viability; in the data active means inhibition above about 50%;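 further: promastigotes grown with compound for 44 hours at 28 °C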
# PolyA inh: yeast polyadenylation inhibition. activity score, % at 12 µM. hit rate 0.02% among 300,000. S. cerevisiae SKY197-pL101 polyadenylation reporter, beta-gal luminescence; efflux-impaired pdr1/pdr3 knockout yeast; score 100 = 6 SD above DMSO. AID 1875;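 active means lowest replicate activity score at least 50, where 100 means six control SD above control mean; inconclusive means lowest score under 50 but half or more replicates reach 50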;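 further: yeast exposed to compound for 9 h at 30 °C; higher score means more reporter readthrough which indicates perturbed polyadenylation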
# Calb FLC: affects C. albicans growth with fluconazole | hit rate 0.57% among 300,000 | growth inhibition, % (test concentration not listed) | AID 1979 | C. albicans CaCi-2 + fluconazole, Alamar Blue growth, 48 h;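 active means growth inhibition above about 58% in most replicates, limit read from the data, passing the limit was not always enough; inconclusive means exactly half the replicates above a set limit; inactive means most replicates below a set limit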;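 further: all wells also contain fluconazole at 8 µg/ml as a sub-toxic cotreatment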
# A number is an active result; . = inactive; ? = inconclusive; / = no result shown.
SMILES,NALP1 inh,NLRP3 yeast inh,T cruzi inh,Lmaj promast,PolyA inh,Calb FLC
Cn1cnnc1SCc1ccc(-c2ccc(Br)cc2)o1,.,.,.,.,.,.
CCOC(=O)NC(C)N1C(=O)C2C3C=CC(C3)C2C1=O (configuration not stated),.,.,.,.,.,.
CC1=C(C(=O)NC2CC(C)(C)Cc3c2cnn3-c2cccc(F)c2)OCCO1 (configuration not stated),.,.,.,/,.,.
CN(/C=C/c1c([N+](=O)[O-])c(=O)n(C)c(=O)n1C)c1ccccc1,.,.,.,.,.,.
CSc1ccc(CNc2ccccc2)cc1,.,.,.,100,.,.
COc1ccc(-c2nn(-c3ccccc3)cc2C(N)=O)cc1OC,.,.,.,/,.,.
O=C(Cc1ccc(Cl)cc1)Nc1cccc(S(=O)(=O)N2CCCCC2)c1,/,.,/,/,/,/
CSc1ccccc1NC(=O)N1CCCC(C(=O)c2ccc3c(c2)OCO3)C1 (configuration not stated),.,.,.,.,.,.
CC(CN1CCOCC1)OC(=O)C(C)(c1ccccc1)c1ccccc1 (configuration not stated),.,.,.,55,.,.
O=C(CCNC(=O)c1ccc(Br)cc1)Nc1nccs1,.,.,.,.,.,111.7
Cc1cc(Br)ccc1OCCCCNC(C)(C)C,.,.,.,100,.,.
O=C(NCCc1cn2ccccc2n1)c1cc(COc2c(F)cccc2F)on1,.,.,.,52,.,.
COCC(C)n1c(SCC(=O)NCCC2=CCCCC2)nc2ccccc2c1=O (configuration not stated),.,.,.,92,.,.
CC(C)Cc1cc(C(=O)NCc2ccco2)no1,.,.,.,.,.,.
O=C(NCc1cccnc1)c1ccc(NC(=O)c2cccc([N+](=O)[O-])c2)cc1,.,.,.,.,.,.
Cc1ccc(C(=O)OCC(=O)Nc2cccc(S(=O)(=O)N3CCOCC3)c2)o1,/,.,/,/,/,/
O=C(CN1C(=O)NC2(CCCCC2)C1=O)N1CCN(c2ncccn2)CC1,/,.,/,/,/,/
O=S(=O)(c1ccccc1)c1cnc2ccccc2c1,/,.,.,/,.,.
OC(c1cc(C(F)(F)F)nc2c(C(F)(F)F)cccc12)C1CCCCN1 (configuration not stated),/,.,/,/,/,/
OC(c1cc(-c2ccc(C(F)(F)F)cc2)nc(C(F)(F)F)c1)C1CCCCN1 (configuration not stated),.,.,56,/,.,.
Cc1nn2c(nc(N3CCCCC3)c3ccccc32)c1C=O,.,.,.,53,.,.
COC(=O)c1c(NC(=O)CN2CCC3(O)CCCCC3C2c2ccccc2OC)sc(C)c1C (configuration not stated),.,.,.,.,.,.
COc1ccc2c(c1)-c1nc(/N=C/c3ccc(O)cc3)sc1CC2,.,/,/,.,/,/
CCOC(=O)C1=C(C)N=c2s/c(=C3/C(=O)Nc4ccccc43)c(=O)n2C1c1ccc(C)cc1 (configuration not stated),.,.,.,54,.,.
O=C(Nc1nnc(-c2ccc(F)cc2)o1)c1cccc([N+](=O)[O-])c1,.,.,.,96,.,91
SMILES,NALP1 inh,NLRP3 yeast inh,T cruzi inh,Lmaj promast,PolyA inh,Calb FLC
CS(=O)(=O)N1CCCC(C(=O)NCCN2CCC(Cc3ccccc3)CC2)C1 (configuration not stated),.,.,.,89,.,.
Cn1nnc(NCc2cc(Br)ccc2OCc2cccs2)n1,.,.,.,89.3,.,.
CCN1CCS/C1=C\C=C\C1=[N+](CC)CCS1,.,/,.,100,.,.
c1ccc(Nc2nc(N3CCCCC3)nc(N3CCCCC3)n2)cc1,.,.,.,.,.,.
N=c1c(-c2nc3ccccc3[nH]2)cc(C(=O)c2cccs2)nn1-c1ccccc1,.,.,72,100,.,.
CCN(CC(=O)Nc1ccc(OC)cc1)C(=O)Cc1coc2cc(C)c(C)cc12,/,.,/,/,/,/
Oc1cccc(C=NCc2ccccc2)c1O,.,.,.,.,.,.
COc1ccc(O)c(/C=N/NC(=O)c2cc(=O)[nH]c3ccccc23)c1,44.9,.,.,/,.,.
